According to ChEMBL document CHEMBL4396964, “Synthesis, biological activities, and docking studies of d-pantolactone derivatives as novel FAS inhibitors” (Bioorg Med Chem, 2019):
The source made the active and inactive calls. No cut-off for these calls is given here.

Assays:
Fatty acid synthase = Fatty acid synthase (Mus musculus, UniProt P19096); test: Inhibition of mouse FAS preincubated for 30 mins in presence of acetyl coenzyme A and NADPH followed by malonyl coenzyme A addition and measured after 3 mins by spectrophotometric analysis
Fatty acid synthase, sequence (P19096 whole entry): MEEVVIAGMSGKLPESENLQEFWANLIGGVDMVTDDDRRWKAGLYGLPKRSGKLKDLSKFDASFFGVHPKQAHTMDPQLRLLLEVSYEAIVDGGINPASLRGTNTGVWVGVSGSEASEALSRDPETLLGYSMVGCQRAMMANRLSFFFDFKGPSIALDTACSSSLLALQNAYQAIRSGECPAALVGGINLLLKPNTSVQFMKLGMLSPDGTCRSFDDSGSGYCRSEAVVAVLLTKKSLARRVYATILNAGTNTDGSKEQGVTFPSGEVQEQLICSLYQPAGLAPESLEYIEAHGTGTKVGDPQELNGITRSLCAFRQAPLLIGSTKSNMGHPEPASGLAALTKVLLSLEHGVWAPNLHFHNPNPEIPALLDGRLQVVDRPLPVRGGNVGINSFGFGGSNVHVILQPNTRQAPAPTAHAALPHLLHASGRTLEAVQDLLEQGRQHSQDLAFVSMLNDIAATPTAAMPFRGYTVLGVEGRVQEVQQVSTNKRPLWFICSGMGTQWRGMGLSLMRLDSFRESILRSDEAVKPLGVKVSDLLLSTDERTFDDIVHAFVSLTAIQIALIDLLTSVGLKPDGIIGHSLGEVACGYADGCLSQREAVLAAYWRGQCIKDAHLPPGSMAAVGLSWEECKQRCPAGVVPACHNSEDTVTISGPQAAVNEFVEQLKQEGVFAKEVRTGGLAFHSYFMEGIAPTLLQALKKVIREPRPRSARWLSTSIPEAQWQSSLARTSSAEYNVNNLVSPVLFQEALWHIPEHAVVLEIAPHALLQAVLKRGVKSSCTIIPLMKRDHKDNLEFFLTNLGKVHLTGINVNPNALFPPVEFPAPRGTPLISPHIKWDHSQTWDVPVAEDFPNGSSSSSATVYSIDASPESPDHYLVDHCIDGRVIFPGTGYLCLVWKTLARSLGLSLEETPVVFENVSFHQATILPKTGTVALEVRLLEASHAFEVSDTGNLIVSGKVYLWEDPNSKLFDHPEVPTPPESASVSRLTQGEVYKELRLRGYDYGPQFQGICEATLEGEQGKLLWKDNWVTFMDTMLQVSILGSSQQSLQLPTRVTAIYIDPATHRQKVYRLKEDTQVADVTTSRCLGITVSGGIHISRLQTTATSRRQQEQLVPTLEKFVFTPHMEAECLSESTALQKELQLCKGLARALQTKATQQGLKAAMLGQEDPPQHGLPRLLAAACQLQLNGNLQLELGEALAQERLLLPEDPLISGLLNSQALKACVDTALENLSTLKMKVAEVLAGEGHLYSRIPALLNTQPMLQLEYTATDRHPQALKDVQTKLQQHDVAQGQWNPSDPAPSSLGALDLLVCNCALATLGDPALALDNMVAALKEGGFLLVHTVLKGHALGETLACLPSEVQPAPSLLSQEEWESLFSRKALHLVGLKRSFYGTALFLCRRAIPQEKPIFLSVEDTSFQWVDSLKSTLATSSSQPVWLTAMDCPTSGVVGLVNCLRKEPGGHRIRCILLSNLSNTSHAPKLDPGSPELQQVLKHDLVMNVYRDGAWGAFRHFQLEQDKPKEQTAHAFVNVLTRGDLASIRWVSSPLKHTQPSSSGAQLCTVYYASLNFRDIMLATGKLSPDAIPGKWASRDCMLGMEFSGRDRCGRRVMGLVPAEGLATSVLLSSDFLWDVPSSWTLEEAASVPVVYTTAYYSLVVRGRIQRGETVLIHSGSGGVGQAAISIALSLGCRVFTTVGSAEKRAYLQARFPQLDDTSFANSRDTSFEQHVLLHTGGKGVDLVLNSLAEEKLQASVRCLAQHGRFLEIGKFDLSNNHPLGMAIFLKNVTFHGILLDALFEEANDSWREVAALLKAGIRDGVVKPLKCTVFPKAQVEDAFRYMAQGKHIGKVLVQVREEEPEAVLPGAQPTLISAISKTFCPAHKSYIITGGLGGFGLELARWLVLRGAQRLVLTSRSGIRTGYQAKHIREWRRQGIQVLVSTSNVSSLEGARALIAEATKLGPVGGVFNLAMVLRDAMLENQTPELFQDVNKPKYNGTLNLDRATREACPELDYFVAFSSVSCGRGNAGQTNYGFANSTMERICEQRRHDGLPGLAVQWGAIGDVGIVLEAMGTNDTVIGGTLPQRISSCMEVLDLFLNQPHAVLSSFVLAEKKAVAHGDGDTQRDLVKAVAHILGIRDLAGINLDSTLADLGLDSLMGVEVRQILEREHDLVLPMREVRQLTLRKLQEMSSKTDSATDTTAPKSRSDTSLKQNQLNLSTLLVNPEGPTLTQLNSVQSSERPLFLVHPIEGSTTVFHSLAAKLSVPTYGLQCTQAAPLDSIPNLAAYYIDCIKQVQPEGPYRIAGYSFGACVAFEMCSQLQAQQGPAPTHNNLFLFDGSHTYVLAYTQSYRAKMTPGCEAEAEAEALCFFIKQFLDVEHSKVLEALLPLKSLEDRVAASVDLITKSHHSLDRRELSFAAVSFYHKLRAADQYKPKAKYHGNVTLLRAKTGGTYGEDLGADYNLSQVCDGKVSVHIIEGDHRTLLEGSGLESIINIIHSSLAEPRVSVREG
In short: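 Crude mouse-liver FAS (196.2 U/mg) preincubated with compound, NADPH and acetyl-CoA in K2HPO4 buffer pH 7.0 at 37 °C for 30 min. Malonyl-CoA then added, and NADPH oxidation followed at 340 nm for 3 min at 37 °C. Inhibition computed against a compound-free control. IC50 from at least five concentrations, each in triplicate; mean ± SE of three experiments.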

HepG2 = details: Homo sapiens, at 10 µM
[1] = target: Fatty acid synthase (Mus musculus) (UniProt P19096); test: Inhibition of mouse FAS at 80 uM preincubated for 30 mins in presence of acetyl coenzyme A and NADPH followed by malonyl coenzyme A addition and measured after 3 mins by spectrophotometric analysis
Fatty acid synthase (Mus musculus), sequence (P19096 whole entry): as above

| SMILES | IC50 (Fatty acid synthase) [µM] | inhibition (HepG2) | inhibition [1] |
| --- | --- | --- | --- |
| CCCCCCCCCCCC(=O)O[C@H]1C(=O)OCC1(C)C | 15.2 | Active | – |
| CCCCCCCCCCCCCCCC(=O)O[C@H]1C(=O)OCC1(C)C | 19.6 | Active | – |
| Cc1ccc(C(=O)O[C@H]2C(=O)OCC2(C)C)cc1 | 17.2 | inactive | – |
| CCCCCC(=O)O[C@H]1C(=O)OCC1(C)C | 23.3 | Active | – |
| CC1(C)COC(=O)[C@@H]1O | – | – | inactive |
| CCOc1ccc(C(=O)O[C@H]2C(=O)OCC2(C)C)cc1 | – | – | inactive |
| CC1(C)COC(=O)[C@@H]1OC(=O)c1ccc(Cl)cc1 | 19.2 | Active | – |
| CC1(C)COC(=O)[C@@H]1OC(=O)c1ccc(Br)cc1 | – | – | inactive |
| CC1(C)COC(=O)[C@@H]1OC(=O)c1ccc(C#N)cc1 | 21.5 | Active | – |
| C=C1C(=O)OC(CCCCCCCC)C1C(=O)O (configuration not stated) | 13.9 | Active | – |
| CC(=O)O[C@H]1C(=O)OCC1(C)C | 33.2 | – | – |
| CCCCCCCC(=O)O[C@H]1C(=O)OCC1(C)C | 20.8 | Active | – |
| CC1(C)COC(=O)[C@@H]1OC(=O)c1ccc(F)cc1 | – | – | inactive |
| CC1(C)COC(=O)[C@@H]1OC(=O)c1ccccc1 | 23 | inactive | – |
| CC(=O)Oc1cc(C(=O)O[C@H]2C(=O)OCC2(C)C)cc(OC(C)=O)c1OC(C)=O | 13.9 | Active | – |
| CCCCCCCCCCCCCCCCCC(=O)O[C@H]1C(=O)OCC1(C)C | – | – | inactive |
| CC1(C)COC(=O)[C@@H]1OC(=O)c1ccc(I)cc1 | – | – | inactive |
| CCCCc1ccc(C(=O)O[C@H]2C(=O)OCC2(C)C)cc1 | 27.7 | – | – |
| COc1ccc(C(=O)O[C@H]2C(=O)OCC2(C)C)cc1 | 13.7 | Active | – |
| CC(C)Cc1ccc(C(C)C(=O)O[C@H]2C(=O)OCC2(C)C)cc1 (some centres not stated) | 28.2 | – | – |
| CCCC(=O)O[C@H]1C(=O)OCC1(C)C | 28.2 | – | – |
